Data: ChEMBL document CHEMBL4020760, “Discovery of a Small Molecule Probe That Post-Translationally Stabilizes the Survival Motor Neuron Protein for the Treatment of Spinal Muscular Atrophy” (J Med Chem, 2017)
Values after ≈ are worked out from the molar mass of the structure shown. Active and inactive are the calls of the source. The rule behind the calls is not given here. Peptide text beside a SMILES is read from it. * marks the point of attachment. Cbz = O=C(OCc1ccccc1)*

Columns and labels:
[1] = target: Survival motor neuron protein (Homo sapiens) (UniProt Q16637); test: Stabilization of human SMN protein expressed in HEK293 cells expressing SMN2 promoter after 24 hrs by luciferase reporter gene assay relative to control; type: cell-based
Sequence of Survival motor neuron protein (Homo sapiens) (Q16637 whole entry, the tested form may be a part): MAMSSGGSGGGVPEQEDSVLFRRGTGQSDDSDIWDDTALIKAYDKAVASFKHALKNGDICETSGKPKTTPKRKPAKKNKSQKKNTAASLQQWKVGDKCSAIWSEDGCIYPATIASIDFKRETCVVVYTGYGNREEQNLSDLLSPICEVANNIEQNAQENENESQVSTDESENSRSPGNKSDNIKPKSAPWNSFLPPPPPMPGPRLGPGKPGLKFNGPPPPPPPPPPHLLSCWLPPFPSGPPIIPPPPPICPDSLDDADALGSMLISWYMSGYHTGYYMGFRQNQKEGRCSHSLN
Method in brief: (§1)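 SMN2-luc reporter cells seeded at 25,000/well overnight, then treated 24 h with six doses (3-fold serial dilutions, top final 10 or 30 μM), 0.1% DMSO. Firefly and Renilla luciferase read by dual-luciferase assay, normalized to DMSO as percent; EC50 and maximal activation from curves. Mean ± SEM, ≥3 trials.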

Plasma [2] = test: Half life in mouse plasma after 60 mins; type: ADME, cell-free; conditions: 1 h
Homo sapiens [3] = organism: Homo sapiens; test: Inhibition of proteasome in HEK293 cells assessed as stabilization of SMN protein by measuring increase in SMN protein half life at 10 uM by pulse-chase experiment; type: cell-based
Homo sapiens [4] = organism: Homo sapiens; test: Inhibition of proteasome in HEK293 cells assessed as increase in polyubiquitinated protein level at 1 and 10 uM incubated for 2 hrs by SDS-PAGE analysis; type: cell-based
Method in brief: (§2)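 HEK293 cells pretreated 2 h with test compound or MG-132 (1 and 10 μM), then DMSO or cycloheximide (10 μM) added and incubated a further 6 h; final DMSO 0.2%. Lysates run on 4–15% gradient SDS-PAGE; anti-ubiquitin blot for polyubiquitinated proteins, tubulin as loading control.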

HEK293 [5] = test: Effect on cycloheximide-induced reduction in basal level of polyubiquitinated protein level in HEK293 cells at 1 uM pretreated for 2 hrs followed by cycloheximide addition measured after 6 hrs by SDS-PAGE analysis; type: functional, cell-based; conditions: Homo sapiens; method in brief: as §2
[6] = Aqueous solubility of the compound at pH 7.4; type: physicochemical; conditions: aqueous solution
Method in brief: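 Kinetic solubility measured in aqueous medium at pH 7.4.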

Liver [7] = test: (§3) Half life in mouse liver microsomes; type: ADME, microsome; conditions: microsomes
Method in brief: (§4)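 Compound stability in mouse and human liver microsomes, expressed as half-life in min.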

[8] = Stabilization of human […] expressed in HEK293 cells expressing SMN2 promoter after 24 hrs by luciferase reporter gene assay; type: cell-based; conditions: HEK293, 24 h; method in brief: as §1
Renilla = test: Effect on renilla recombinant luciferase protein expressed in HEK293 cells at 10 uM after 24 hrs in presence of 10 uM cycloheximide by renilla luciferase reporter gene assay; type: cell-based
Method in brief: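 SMN2-luc reporter cells given cycloheximide (10 μM) together with compound (10 μM) or DMSO. Lysed at set time points; SMN-luc and Renilla-luc activities measured.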

HEK293 [9] = test: Stabilization of human […] expressed in HEK293 cells expressing SMN2 promoter after 24 hrs by luciferase reporter gene assay relative to control; type: cell-based; conditions: in the assay text read “SMN protein” for “SMN mRNA”; method in brief: as §1
[10] = target: Survival motor neuron protein (Homo sapiens) (UniProt Q16637); test: Stabilization of SMN protein in HEK293 cells assessed as increase in SMN protein half life at 10 uM by pulse-chase experiment; type: cell-based
[11] = target: Survival motor neuron protein (Homo sapiens) (UniProt Q16637); test: Stabilization of human luc fused SMN protein expressed in HEK293 cells at 10 uM after 24 hrs in presence of 10 uM cycloheximide by luciferase reporter gene assay; type: cell-based
Method in brief: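 SMN2-luciferase reporter cells were maintained in high-glucose DMEM with 10% FBS, Pen/Strep and hygromycin at 37 °C. They were treated at the same time with cycloheximide (10 μM), to block protein synthesis, and with compound or DMSO. Cells were lysed at set time points, and SMN2-luc (firefly) and Renilla-luc activities were read by dual-luciferase assay.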

[12] = target: Survival motor neuron protein (Homo sapiens) (UniProt Q16637); test: Stabilization of SMN protein in 3813T fibroblasts derived from human SMA patient assessed as increase in SMN protein level after 48 hrs by SDS-PAGE and immunoblot
[13] = Cmax in mouse plasma at 20 mg/kg, ip; type: ADME, organism-based; set-up: dose 20 mg/kg, route intraperitoneal; conditions: plasma
[14] = target: Survival motor neuron protein (Homo sapiens) (UniProt Q16637); test: Stabilization of SMN protein in 3813T fibroblasts derived from human SMA patient assessed as increase in SMN protein level after 48 hrs by SDS-PAGE and immunoblot
Method in brief: (§5)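 hTERT-immortalized SMA patient 3813T fibroblasts seeded at 6000/well, next day dosed for 48 h at indicated concentrations, 0.1% DMSO. Lysed in boiling buffer (150 mM NaCl, 10 mM Tris pH 8.0, 2% SDS), run on 10% SDS-PAGE, SMN immunoblotted, normalized to tubulin or actin as fold over DMSO; one-way ANOVA with Dunnett.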

[15] = Cmax in mouse brain at 20 mg/kg, ip; type: ADME, organism-based; set-up: dose 20 mg/kg, route intraperitoneal
Brain = test: Cmax in mouse brain at 20 mg/kg, ip after 30 mins; type: ADME, organism-based; set-up: dose 20 mg/kg, route intraperitoneal; conditions: in vivo, 0.5 h, BLD = below limit of detection
Plasma [16] = test: Cmax in mouse plasma at 20 mg/kg, ip after 30 mins; type: ADME, organism-based; set-up: dose 20 mg/kg, route intraperitoneal; conditions: in vivo, 0.5 h, BLD = below limit of detection
Liver [17] = test: Half life in human liver microsomes; type: ADME, microsome; method in brief: as §4
[18] = target: Survival motor neuron protein (Homo sapiens) (UniProt Q16637); test: Stabilization of SMN protein in 3813T fibroblasts derived from human SMA patient assessed as increase in SMN protein level at 2 uM after 48 hrs by SDS-PAGE and immunoblot
[19] = target: Survival motor neuron protein (Homo sapiens) (UniProt Q16637); test: Stabilization of SMN protein in 3813T fibroblasts derived from human SMA patient assessed as increase in SMN protein level at 2 uM after 48 hrs by SDS-PAGE and immunoblot; method in brief: as §5
HEK293 [20] = test: Effect on human luciferase-tagged SMN mRNA expressed in HEK293 cells assessed as SMN exon 7 included transcript at 10 uM after 24 hrs by qRT-PCR relative to GAPDH mRNA expression; type: cell-based
Method in brief: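 SMN2-luciferase reporter cells treated with compound; total RNA isolated with Trizol, DNase I treated and reverse transcribed. SYBR Green qPCR for SMN exon 7-included and full-length transcripts, with GAPDH as reference.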

[21] = as §3; type: ADME, microsome; conditions: liver microsomes; method in brief: as §4
HEK293 [22] = test: Inhibition of autophagy in HEK293 cells assessed as increase in LC3-2 level at 10 uM after 8 hrs by immunoblot analysis; conditions: Homo sapiens
HEK293 [23] = test: Inhibition of autophagy in HEK293 cells assessed as increase in p62 level at 10 uM after 8 hrs by immunoblot analysis; conditions: Homo sapiens

For `Cc1ccc(NC(=O)c2cc(C(C)C)on2)cc1`, the Activity [1] was 200%.
For `Cc1cc(C(=O)Nc2ccc(F)c(Cl)c2)no1`, the Activity [1] was “inactive”.
Molecule `CC(C)c1cc(C(=O)Nc2ccc(F)cc2)no1` has an Activity [1] of 182%.
For `O=C(Nc1ccc(F)c(Cl)c1)c1cc(C2CCCCC2)on1`, the Activity [1] was “inactive”.
For `CC(C)c1cc(C(=O)N2CCc3ccccc32)no1`, the t1/2 (Plasma [2]) was < 5 min and the Activity [1] was 164%.
With `CC(C)C[C@@H](C=O)NC(=O)[C@H](CC(C)C)NC(=O)[C@H](CC(C)C)NC(=O)OCc1ccccc1` (Cbz-Leu-Leu-Leu-aldehyde) the inhibition (Homo sapiens [3]) was “Active”, the inhibition (Homo sapiens [4]) was “Active” and the Activity (HEK293 [5]) was “Active”.
Work on `COc1cccc(NC(=O)c2cc(C(C)C)on2)c1` yielded an Activity [1] of 147%.
Molecule `COc1ccccc1NC(=O)c1cc(C(C)C)on1` has an Activity [1] of 80%.
In the case of `CC(C)c1cc(C(=O)Nc2cccc(Cl)c2)no1`, the Activity [1] is reported as 160%.
For `CC(C)c1cc(C(=O)Nc2ncco2)no1`, the Activity [1] was “inactive”.
For `CC(C)c1cc(C(=O)N(C)c2ccc(F)c(Cl)c2)no1`, the t1/2 (Plasma [2]) was 5 min and the Activity [1] was “inactive”.
For `CC(C)c1cc(C(=O)Nc2nc3ccccc3[nH]2)no1`, the solubility kinetic [6] was 12 µM (≈ 3.24 µg/mL), the Activity [1] was 211% and the t1/2 (Liver [7]) was < 5 min.
For `O=C(Nc1ccc(F)c(Cl)c1)c1cc(-c2ccccc2)on1`, the Activity [1] was “inactive”.
`Cc1cccc(NC(=O)c2cc(C(C)C)on2)c1` gave an Activity [1] of 150%.
`CC(C)c1cc(NC(=O)c2ccc(F)c(Cl)c2)on1` showed an Activity [1] of 137%.
In the case of `CC(C)c1cc(C(=O)Nc2nc3ccccc3s2)no1`, the Activity [1] is reported as 124%.
For `COc1cc2c(c(OC)c1OC)C(c1cc(Br)ccc1F)CC(=O)N2` (stereo unspecified), the EC50 [8] was 8.3 µM, the Activity (Renilla) was “Active” and the Activity (HEK293 [9]) was 186%. The Activity [10] was “inactive” and the Activity [11] was “Active”.
In the case of `O=C(Nc1ncc(C2CCC2)s1)c1ccc(F)c(Cl)c1`, the t1/2 (Liver [7]) is reported as < 5 min.
In the case of `CC(C)c1cc(C(=O)NC2Cc3ccccc3C2)no1`, the Activity [1] is reported as “inactive”.
Molecule `CC(C)c1cc(C(=O)Nc2cccnc2)no1` has an Activity [1] of 94%.
With `CC(C)c1cc(C(=O)Nc2ccccc2Cl)no1` the Activity [1] was 114%.
For `CC(C)c1cc(C(=O)Nc2ccccc2)no1`, the solubility kinetic [6] was 59 µM (≈ 13.6 µg/mL), the t1/2 (Plasma [2]) was 8 min and the Activity [1] was 190%. For the same molecule, the t1/2 (Liver [7]) was < 5 min.
Work on `CC(C)c1cc(C(=O)Nc2ccc(Cl)cc2)no1` yielded an Activity [1] of 168%.
Work on `CC(C)c1cc(CNc2ccc(F)c(Cl)c2)no1` yielded an Activity [1] of 137%.
With `CC(C)c1cc(C(=O)Nc2cccc(F)c2)no1` the solubility kinetic [6] was 49 µM (≈ 12.2 µg/mL), the Activity [1] was 180% and the t1/2 (Liver [7]) was < 5 min.
`CC(C)c1nc(NC(=O)c2ccc(F)c(Cl)c2)cs1` gave an Activity [1] of 131%.
For `CC(C)c1cc(C(=S)Nc2ccc(F)c(Cl)c2)no1`, the Activity [1] was 120%.
In the case of `O=C(CCCCCCC(=O)Nc1ccccc1)NO`, the Activity (Renilla) is reported as “Active” and the Activity [11] is reported as “Active”.
With `CC(C)c1cc(C(=O)Nc2nc3ccccc3n2C)no1` the Activity [1] was 219%.
With `CC(C)c1cc(NC(=O)Nc2ccc(F)c(Cl)c2)no1` the Activity [1] was “inactive”.
With `CC(C)Cc1cc(C(=O)Nc2ccc(F)c(Cl)c2)no1` the Activity [1] was 180%.
For `CCc1cc(C(=O)Nc2ccc(F)c(Cl)c2)no1`, the Activity [1] was 165%.
Work on `CC(C)(C)c1cc(C(=O)Nc2ccc(F)c(Cl)c2)no1` yielded an Activity [1] of 140%.
In the case of `CC(C)c1cc(C(=O)Nc2nccs2)no1`, the Activity [1] is reported as 166%.
In the case of `CC(C)c1cc(C(=O)Nc2ccccn2)no1`, the Activity [12] is reported as “Dose-dependent effect”, the Cmax [13] is reported as 2 to 3 ng/mL and the solubility kinetic [6] is reported as 77 µM (≈ 17.8 µg/mL). The Activity [14] was “Dose-dependent effect”, the t1/2 (Plasma [2]) was < 5 min and the Cmax [15] was 5 to 6 ng/mL. For the same molecule, the Activity [1] was 195%, the Cmax (Brain) was “Bld” and the Cmax (Plasma [16]) was “Bld”. The t1/2 (Liver [7]) was > 120 min, the t1/2 (Liver [17]) was > 120 min and the fold change (FC) [18] was 2. The fold change (FC) [19] was 2.
In the case of `CC(C)c1cc(C(=O)Nc2ccncc2)no1`, the Activity [1] is reported as “inactive”.
With `CC(C)c1cc(NC(=O)c2ccc(F)c(Cl)c2)no1` the t1/2 (Plasma [2]) was 183 min and the Activity [1] was 188%.
For `CC(C)c1cc(C(=O)Nc2ccc(F)c(Cl)c2)no1`, the Activity (Renilla) was “inactive”, the solubility kinetic [6] was 6 µM (≈ 1.7 µg/mL) and the t1/2 (Plasma [2]) was 13 min. For the same molecule, the Activity [1] was 242%, the Activity (HEK293 [20]) was “inactive” and the half-life [21] was ≤ 5 min. For the same molecule, the Activity [10] was “Active” and the Activity [11] was “Active”.
In the case of `CCN(CC)CCCC(C)Nc1ccnc2cc(Cl)ccc12` (stereo unspecified), the Activity (HEK293 [22]) is reported as “Active” and the Activity (HEK293 [23]) is reported as “Active”.
For `CC(C)c1cc(C(=O)Oc2ccc(F)c(Cl)c2)no1`, the Activity [1] was “inactive”.
In the case of `O=C(Nc1ccc(F)c(Cl)c1)c1ccon1`, the Activity [1] is reported as “inactive”.
`Cc1ccccc1NC(=O)c1cc(C(C)C)on1` gave an Activity [1] of 125%.
`O=C(Nc1ccc(F)c(Cl)c1)c1cc(Cc2ccccc2)on1` showed an Activity [1] of 116%.
In the case of `O=C(Nc1ccc(F)c(Cl)c1)c1cc(C2CCCC2)on1`, the Activity [1] is reported as “inactive”.
For `Cc1c(C(=O)Nc2ccc(F)c(Cl)c2)noc1C(C)C`, the t1/2 (Plasma [2]) was 76 min, the Activity [1] was 182% and the t1/2 (Liver [7]) was < 5 min.
`CC(C)c1cc(C(=O)Nc2ccccc2F)no1` gave a t1/2 (Plasma [2]) of 9 min and an Activity [1] of 175%.
